Values after ≈ are worked out from the molar mass of the structure shown. Active and inactive are the calls of the source. No cut-off for these calls is given here.
Assays:
Bacillus subtilis [1] = experiment: Inhibition of Bacillus subtilis cytoplasmic Walk CA domain (204 to 612 residues) autophosphorylation at 1 mM preincubated for 5 mins followed by [gamma-32P] ATP addition measured after 3 mins by SDS-PAGE based phosphor imaging method
Method in brief: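 Screen used cytoplasmic WalK fragments. 2 µM kinase in Epps buffer pH 8.5 with 20 mM MgCl2, 0.1 mM EDTA and 5% glycerol. Compound at 1 mM final in 10% DMSO, added 5 min before ATP (1 mM final including [γ-32P]ATP). Stopped with SDS loading buffer, run on SDS-PAGE, read by phosphorimaging.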

[2] = Inhibition of Enterococcus faecalis Hexa-his-tagged IreK autophosphorylation expressed in Escherichia coli BL21(DE3) preincubated for 5 mins followed by [gamma-32P] ATP addition measured after 15 mins by SDS-PAGE based phosphor imaging method
Method in brief: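 His6-IreK expressed in E. coli BL21(DE3) with IPTG at 16 °C and purified by Ni-NTA. Autophosphorylation run as for the histidine kinases: 0.5 µM kinase, 2.5 µM ATP with [γ-32P]ATP, compound 0–800 µM added before ATP.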

Bacillus subtilis [3] = experiment: Inhibition of Bacillus subtilis KinA autophosphorylation
[4] = Inhibition of Escherichia coli DNA gyrase supercoiling activity using relaxed pUC19 DNA as substrate after 30 mins by agarose gel electrophoresis
Method in brief: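 E. coli gyrase (1 U) with 75 ng relaxed pUC19 in kit buffer with 2% DMSO. Compound at 6.25–800 µM final, ciprofloxacin as control. Incubated 30 min at 37 °C, stopped with loading dye, supercoiling read by agarose gel electrophoresis.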

Staphylococcus aureus [5] = experiment: Antimicrobial activity against methicillin-resistant Staphylococcus aureus USA300 TCH1516 at 20 ug after 20 hrs by disk diffusion assay; format: functional; details: USA300_TCH1516
Staphylococcus aureus [6] = experiment: Antimicrobial activity against methicillin-resistant Staphylococcus aureus USA300 TCH1516 after 20 hrs by two fold serial broth dilution method; format: functional; details: USA300_TCH1516, 20 h
Method in brief: (§1)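 Two-fold serial broth dilution per CLSI in LB, BHI or THB broth, (3–7) × 10⁵ cfu/mL per well, compound 0.5 to 128 µg/mL, 20 h at 37 °C. MIC is the lowest concentration with no growth. For MBC (>99.99% kill), 10 µL from wells without growth are spotted on agar and read the next day as spots with fewer than 5 colonies.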

Bacillus anthracis = experiment: Antimicrobial activity against Bacillus anthracis 34F2 after 20 hrs by two fold serial broth dilution method; format: functional; details: 34F2, 20 h; method in brief: as §1
[7] = Antimicrobial activity against Streptococcus pyogenes M1 GAS 5448 after 20 hrs by two fold serial broth dilution method; format: functional; details: Streptococcus pyogenes, 5448, 20 h
Method in brief: (§2)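 2-fold serial broth dilution per CLSI in LB, BHI or THB; inoculum (3–7) × 10⁵ cfu/mL; compound 0.5 to 128 µg/mL; 20 h at 37 °C. MIC taken as lowest concentration with no visible growth. For MBC (>99.99% kill), 10 µL from wells without growth spotted on agar; read next day as spots with fewer than 5 colonies.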

Streptococcus agalactiae [8] = experiment: Antimicrobial activity against Streptococcus agalactiae COH1 GBS after 20 hrs by two fold serial broth dilution method; format: functional; method in brief: as §2
Enterococcus faecalis [9] = experiment: Antimicrobial activity against Enterococcus faecalis V583 after 20 hrs by two fold serial broth dilution method; format: functional; details: V583, 20 h; method in brief: as §2
Escherichia coli [10] = experiment: Antimicrobial activity against Escherichia coli MG1655 after 20 hrs by two fold serial broth dilution method; format: functional; details: K-12 substr. MG1655, 20 h; method in brief: as §1
[11] = Bactericidal activity against Bacillus subtilis JH642 after 20 hrs by two fold serial broth dilution method; format: functional, Bacillus subtilis subsp. subtilis str. JH642; method in brief: as §2
[12] = Bactericidal activity against Streptococcus pyogenes M1 GAS 5448 after 20 hrs by two fold serial broth dilution method; format: functional; method in brief: as §2
Streptococcus agalactiae [13] = experiment: Bactericidal activity against Streptococcus agalactiae COH1 GBS after 20 hrs by two fold serial broth dilution method; format: functional; method in brief: as §2
Enterococcus faecalis [14] = experiment: Bactericidal activity against Enterococcus faecalis V583 after 20 hrs by two fold serial broth dilution method; format: functional; method in brief: as §2
[15] = tested on: Bacillus subtilis subsp. subtilis str. JH642; experiment: Bactericidal activity against Bacillus subtilis JH642 assessed as bacterial cell lysis at 50 ug/ml upto 9 hrs; format: functional
Method in brief: (§3)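 B. subtilis JH642 grown overnight in LB, diluted into 20 mL LB at OD600 0.05, grown at 37 °C. Compound added at OD600 0.5–0.6. OD600 followed before and after addition over several hours. Vancomycin served as bactericidal control and chloramphenicol as bacteriostatic control.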

[16] = tested on: Bacillus subtilis subsp. subtilis str. JH642; experiment: Bactericidal activity against Bacillus subtilis JH642 assessed as clearing of bacterial culture at 50 ug/ml upto 9 hrs; format: functional; method in brief: as §3
Escherichia coli [17] = experiment: Inhibition of histidine kinase in amoxicillin-resistant Escherichia coli isolate G28 harboring beta-lactamase assessed as adjuvant activity for restoration of amoxicillin induced antibacterial activity by measuring amoxicillin MIC at 50 ug/ml by broth microdilution method (reference value: >16 ug/ml)
Method in brief: (§4)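 Clinical resistant isolates and quality control strains (S. aureus ATCC 29213, E. coli ATCC 25922) are tested by EUCAST broth microdilution with a 10⁶ bacteria/mL inoculum, in triplicate, with or without a fixed adjuvant concentration. For MBC, the MIC dilution and at least two more concentrated dilutions are plated and CFU/mL counted.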

Escherichia coli [18] = experiment: Inhibition of histidine kinase in ofloxacin-resistant Escherichia coli isolate G02 assessed as adjuvant activity for restoration of ofloxacin induced antibacterial activity by measuring ofloxacin MIC at 50 ug/ml by broth microdilution method (reference value: >16 ug/ml); method in brief: as §4
Staphylococcus aureus [19] = experiment: Inhibition of histidine kinase in penicillin G-resistant Staphylococcus aureus isolate C1P15 harboring penicillinase assessed as adjuvant activity for restoration of penicillin G induced antibacterial activity by measuring penicillin G MIC at 50 ug/ml by broth microdilution method (reference value: >8 ug/ml); method in brief: as §4
Staphylococcus aureus [20] = experiment: Inhibition of histidine kinase in methicillin-resistant Staphylococcus aureus isolate C1BP13 assessed as adjuvant activity for restoration of penicillin G induced antibacterial activity by measuring penicillin G MIC at 50 ug/ml by broth microdilution method (reference value: >8 ug/ml); method in brief: as §4
Escherichia coli [21] = experiment: Inhibition of histidine kinase in amoxicillin-resistant Escherichia coli isolate G28 harboring beta-lactamase assessed as adjuvant activity for restoration of amoxicillin induced bactericidal activity by measuring amoxicillin MBC at 50 ug/ml by broth microdilution method (reference value: >16 ug/ml); method in brief: as §4
Escherichia coli [22] = experiment: Inhibition of histidine kinase in cephalosporin-resistant/ESBL producing Escherichia coli isolate ARS 108 assessed as adjuvant activity for restoration of amoxicillin induced bactericidal activity by measuring amoxicillin MBC at 50 ug/ml by broth microdilution method (reference value: >16 ug/ml); method in brief: as §4
Staphylococcus aureus [23] = experiment: Inhibition of histidine kinase in methicillin-resistant Staphylococcus aureus isolate C1BP13 assessed as adjuvant activity for restoration of cloxacillin induced bactericidal activity by measuring cloxacillin MBC at 50 ug/ml by broth microdilution method (reference value: >8 ug/ml); method in brief: as §4
Staphylococcus aureus [24] = experiment: Inhibition of histidine kinase in methicillin-resistant Staphylococcus aureus isolate C1BP13 assessed as adjuvant activity for restoration of penicillin G induced bactericidal activity by measuring penicillin G MBC at 50 ug/ml by broth microdilution method (reference value: >8 ug/ml); method in brief: as §4

Structure (SMILES): O=[N+]([O-])c1ccc(-c2ccccc2O)s1
- inhibition (Bacillus subtilis [1]): Active
- IC50 [2]: > 800 µM
- inhibition (Bacillus subtilis [3]): Active
- IC50 [4]: ≥ 400 µM
- Activity (Staphylococcus aureus [5]): Active
- MIC (Staphylococcus aureus [6]): 16 µg/mL (≈ 72.3 µM)
- MIC (Bacillus anthracis): 7 µg/mL (≈ 31.6 µM)
- MIC [7]: 10 µg/mL (≈ 45.2 µM)
- MIC (Streptococcus agalactiae [8]): 16 µg/mL (≈ 72.3 µM)
- MIC (Enterococcus faecalis [9]): 32 µg/mL (≈ 145 µM)
- MIC (Escherichia coli [10]): 32 µg/mL (≈ 145 µM)
- MBC99.99 [11]: 10 µg/mL (≈ 45.2 µM)
- MBC99.99 [12]: 32 µg/mL (≈ 145 µM)
- MBC99.99 (Streptococcus agalactiae [13]): >32 µg/mL
- MBC99.99 (Enterococcus faecalis [14]): >64 µg/mL
- Activity [15]: Active
- Activity [16]: Active
- MIC (Escherichia coli [17]): 0.03 µg/mL
- MIC (Escherichia coli [18]): < 0.015 µg/mL
- MIC (Staphylococcus aureus [19]): < 0.015 µg/mL
- MIC (Staphylococcus aureus [20]): < 0.015 µg/mL
- MBC (Escherichia coli [21]): 8 µg/mL
- MBC (Escherichia coli [22]): > 16 µg/mL
- MBC (Staphylococcus aureus [23]): > 8 µg/mL
- MBC (Staphylococcus aureus [24]): 4 µg/mL

Reference: ChEMBL document CHEMBL3860044, “The Rational Design, Synthesis, and Antimicrobial Properties of Thiophene Derivatives That Inhibit Bacterial Histidine Kinases” (J Med Chem, 2016)
